System: MS2 coat protein
Assay: apparent Kd, MS2 coat protein; higher = weaker binding; RNA-MaP array; tryptophan 2.4 mM where present
How it was run: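 SNAP-549-labelled MS2 coat protein, doubled from 0.7 or 1.5 nM to 3 µM, was titrated over designs transcribed by stalled E. coli RNA polymerase on Illumina sequencing-chip clusters. Titrations were run without and then with constant ligand in 100 mM Tris-HCl pH 7.5, 80 mM KCl, 4 mM MgCl2, BSA, DTT, yeast tRNA and Tween-20. The apparent Kd is the median of filtered per-cluster fits to green signal normalised to red-channel RNA signal and control-cluster median Fmax.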

[1] = designed as: OFF switch for tryptophan, no ligand
[2] = ligand present: tryptophan, designed as: OFF switch for tryptophan
[3] = designed as: ON switch for tryptophan, no ligand
[4] = ligand present: tryptophan, designed as: ON switch for tryptophan

Row | Sequence | apparent Kd [1] [nM] | apparent Kd [2] [nM] | apparent Kd [3] [nM] | apparent Kd [4] [nM]
1 | CCAUAAGUACCGGUCCUCAGAUCCUCAUGACGAGGACCGGUACGGCCGCCACUCGAAACAUGAGGAUCACCCAUGUAAUAAUACC | 39.2 | 26.4 |  | 
2 | ACAUUGCGCACGGCCGCCACUGGCUAUAGAUUUAUAGCAUUAAUGAACAUGAGGAUCACCCAUGUCAGGACCGGGUGCGAACCAU |  |  | 17.3 | 19.7
3 | AUUGUGAAGUCGGCCGCCACUGGUUAGUUUAACCUCAUGUAACAUGAGGAUCACCCAUGUAAUGACAGGACCGGGACAAUAGUAA | 187 | 151 |  | 
4 | AACAUGAGGAUCACCCAUGUCCCAUGUGAACGAGGACCGGUACGGCCGCCACUCGAAUAAGGCGGCACAUGAGGAUCACCCACAU |  |  | 168 | 373
5 | UAUAUAUAUCACUAACUGUUCUUGAGGUCUCGAGGACCGGUACGGCCGCCACUCGGGCCGCCUCACAUGAGGAUCACCCAUGUCC | 56.4 | 68.2 |  | 
6 | ACACAAUACAUGAGGAUCACCCAUGUAUAACGAGGACCGGUACGGCCGCCACUCGAAUACUGUAAUCCUCGGAAUAUUAUGUGAA | 39 | 19.1 |  | 
7 | GGUACAUGAGGAUCACCCAUGUAUUGGUACCGAGGACCGGUACGGCCGCCACUCGCAUGACAUGAGGAUCACCCAUGUGAAACCU |  |  | 52.5 | 66.5
8 | GGAUAGGACACGGCCGCCACUAGCUAGGAUACUAGCAACAUUUCCUCACAUGAGGAUCACCCAUGUAGGACCGGGUGUCCUAUCG | 111 | 135 |  | 
9 | ACAUGAGGAUCACCCAUGUGAAGCAGGGUACGAGGACCGGUACGGCCGCCACUCGAGGAUUAUGCCGAGUGAAUGGCAACGAUGU | 14.4 | 15.4 |  | 
10 | AUUCAUGGAAACAUGACAUAGGGAUCACUCCGAGGACCGGUACGGCCGCCACUCGCGAGGAGGCACAUGAGGAUCACCCAUGUUA |  |  | 49 | 39.7
11 | CUACAUGUAGUUAAACCGGUCAACAAUAAUCGAGGACCGGUACGGCCGCCACUCGAUGUGUUAUACACAUGAGGAUCACCCAUGU |  |  | 23.2 | 18.9
12 | UUACCGUAAGGUAUACCGGUCUACAAUAAUCGAGGACCGGUACGGCCGCCACUCGAUGUGUAAUCACAUGAGGAUCACCCAUGUA |  |  | 23.3 | 18.5
13 | UAAUAAUUCCUCAUGUCACGAGUGGCAUAACGAGGACCGGUACGGCCGCCACUCGAACAUGAGGAUCACCCAUGUAGCCACUCGA |  |  | 143 | 113
14 | GAUAUUUGAAAACAAAUAUCAGUGGGUGAACGAGGACCGGUACGGCCGCCACUCGGACAUGAGGAUCACCCAUGUCCAUGUGAAA | 15.6 | 37.4 |  | 
15 | AAUUAGAUGUCGGCCGCCACUGAUGUGUCUGUUGCGUCCAGUGUGUACAUGAGGAUCACCCAUGUCAGGACCGGGACUUUAAAUU | 11 | 34 |  | 
16 | UUAUAAGUACCGGUCCUCAGAUCCUCAUGACGAGGACCGGUACGGCCGCCACUCGAAACAUGAGGAUCACCCAUGUAAUAACAUU | 20 | 20.1 |  | 
17 | GCAUCCUAGUCGGCCGCCACUGCAAUUGUAAUACUGCUACAUGAGGAUCACCCAUGUCCAUGUAGCAGGACCGGGACUAGGAUGC |  |  | 578 | 79.8

Row | Sequence | apparent Kd [1] [nM] | apparent Kd [2] [nM] | apparent Kd [3] [nM] | apparent Kd [4] [nM]
18 | CACGAAAGAUCGGCCGCCACUAAUCUAUGUGUUCUUUCACAUGAGGAUCACCCAUGUUCUUGCGUUAGGACCGGGAUUGAGCGUG | 34.1 | 36.4 |  | 
19 | ACGCUGCAUAGGAAAACUAUGUAGCGAAAUCGAGGACCGGUACGGCCGCCACUCGUCCUCAACAUGAGGAUCACCCAUGUAAUAA | 19.9 | 34.7 |  | 
20 | GCGGAAUAAUCGGCCGCCACUAUGAGACAGGAAACUGUCACAUGAGGAUCACCCAUGUAUCCUCAUAGGACCGGGAUUAAAACGC |  |  | 76.3 | 19.4
21 | ACAUGAGGAUCACCCAUGUGUGUAAAUCCUCGAGGACCGGUACGGCCGCCACUCGAUCGAGUGUAAGUUGAAUGUAACAUUCAAC |  |  | 88.4 | 70.5
22 | GCUCACAUGAGGAUCACCCAUGUACGUCCGCGAGGACCGGUACGGCCGCCACUCGUGUUAGCUUCAAACUUGUUAGUGUUAAACA |  |  | 40.4 | 16.1
23 | GAGCUCGUGGACUGGCGUGCUCCGCUCCGUCGAGGACCGGUACGGCCGCCACUCGACAUGAGGAUCACCCAUGUGUGAGCUCGCU | 75.3 | 54.2 |  | 
24 | AGAGGUAUACAUGGAAACAUGUAUAUUUCACGAGGACCGGUACGGCCGCCACUCGGUACCGGAAACACAUGAGGAUCACCCAUGU | 18.7 | 16.9 |  | 
25 | UAUAAUAACUCGGCCGCCACUGGCACAUGAGGAUCACCCAUGUCUAUAUAUAAUAUAUAGUUGCACAGGACCGGGAGAUAUAUAU | 8.95 | 8.21 |  | 
26 | AAUAAUAGGUGAUCUUGUGUCGUACCGUAACGAGGACCGGUACGGCCGCCACUCGAACAUGAGGAUCACCCAUGUAUGUAUGAUA |  |  | 171 | 128
27 | AACAUGAGGAUCACCCAUGUCCCAUGUGAACGAGGACCGGUACGGCCGCCACUCGACCGAGGCGGCACAUGAGGAUCACCCGCAU |  |  | 375 | 926
28 | UCGUUUUAGUCGGCCGCCACUGUAUGCAUGUUUAACAUGAGGAUCACCCAUGUCCCGUACUAUUUCAGGACCGGGACGUAAUCGA |  |  | 322 | 156
29 | AACAUGAGGAUCACCCAUGUGUCCUCGAAACGAGGACCGGUACGGCCGCCACUCGAAUAAGCUGUUGACGAAAAGUCAGCAGCAA | 257 | 670 |  | 
30 | CCGCCUGCCUCACAUGAGGAUCACCCAUGUCGAGGACCGGUACGGCCGCCACUCGUCGUCGGUAAUACAGGCAUUGAAUAAUAUA | 11.2 | 45.1 |  | 
31 | AACAUCACAACGGCCGCCACUGCACAUGACAACAUGAGGAUCACCCAUGUGGAUCACCCAUGUCCCAGGACCGGGUUAUGAGGAU |  |  | 29.1 | 25.9
32 | GCCGGUACGUCGGCAAAGCCGAUGUGCCAGCGAGGACCGGUACGGCCGCCACUCGUACAUGAGGAUCACCCAUGUCCGGUCCGGC |  |  | 44.7 | 49
33 | AAUUCAAGGUUCUUGAUGUAUUAUAUAUUUCGAGGACCGGUACGGCCGCCACUCGUUAAUUACAUGAGGAUCACCCAUGUUAGCU | 17 | 20.9 |  | 
34 | AGGUGCGGCACGGCCGCCACUGCGGUGGUGUGACAUGAGGAUCACCCAUGUUGUCAUGCGGCCCUUAGGACCGGGUGGCGUGCCU | 39.7 | 46 |  | 
